Consider 13 molecules from ChEMBL document CHEMBL1145010, “Stereoselective synthesis of beta-lactams with polyaromatic imines: entry to new and novel anticancer agents” (2003).

The nature of test [1]: (§1) In Vitro cytotoxicity against human cancer cell line, BRO. Type of test: functional, Cancer cell lines. The essentials: (§2)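 MTT cytotoxicity assay across a panel of nine human cancer cell lines, run in the institutional Pharmacology and Analytic Core Laboratory by a previously described protocol. Cisplatin and a diamide were included as reference controls. Activity above 20 μM/mL was regarded as not significant.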

Another test has as its system HL-60. As to the kind of experiment: In Vitro cytotoxicity against human cancer cell line, HL-60. The class given is functional. The essentials:
as §2

The next test relates to HT-29. As to the kind of experiment: In Vitro cytotoxicity against human cancer cell line, HT-29. The class given is functional. Summed up:
as §2

A further test deals with K562. Description: In Vitro cytotoxicity against human cancer cell line, K-562. The class given is functional. The essentials: as §2
Test [2] can be described thus: (§3) In Vitro cytotoxicity against human cancer cell line, MDA-213. Type of test: functional, Cancer cell lines. Summed up:
as §2

A further test relates to MCF7. Description: In Vitro cytotoxicity against human cancer cell line, MCF-7. Type of test: functional. The essentials:
as §2

For another test, the system named is OVCAR. As to the kind of experiment: In Vitro cytotoxicity against human cancer cell line, OVCAR. The class given is functional. The essentials:
as §2

Another test deals with PC-3. Description: In Vitro cytotoxicity against human cancer cell line, PC-3. Type of test: functional. Summed up: as §2
Test [3] is described as follows: (§4) In Vitro cytotoxicity against human cancer cell line, SKOV. The class given is functional, Cancer cell lines. Summed up: as §2
The test system of test [4] is Cancer cell lines. The test is described as §1. Type of test: functional. Summed up:
as §2

Test [5] has as its system Cancer cell lines. Described as §3. The class given is functional. Summed up:
as §2

Test [6] concerns Cancer cell lines. Described as §4. The class given is functional. The essentials: as §2

Some results are limits rather than exact numbers.

Regarding `CC(=O)OC1C(=O)N(c2cccc3cc4c(cc23)Cc2cc3ccccc3cc2-4)[C@H]1c1ccccc1` (stereo not given in full), the Cytotoxicity (in test [1]; with HL-60; with HT-29; in the test on K562; in test [2]; in the test on MCF7) was greater than 20 µM in each case. In addition, the Cytotoxicity (in the test with OVCAR; in the test with PC-3; in test [3]) was greater than 20 µM in each case.
For `O=C1c2ccccc2C(=O)N1C1C(=O)N(c2cc3c4ccccc4ccc3c3ccccc23)[C@H]1c1ccccc1` (stereo not given in full), the Cytotoxicity (in [1]; in the test with HL-60; in the test on HT-29; in the test on K562; in test [2]; in the test with MCF7) was greater than 20 µM each time. Moreover, the Cytotoxicity (with OVCAR; in the test with PC-3; in [3]) was greater than 20 µM throughout.
As to `CC(=O)OC1C(=O)N(c2cc3c4ccccc4ccc3c3ccccc23)[C@H]1c1ccccn1` (stereo not given in full), the Cytotoxicity in test [1] was 11 µM; in the test with HL-60, 2.5 µM; in the test with HT-29, 15.9 µM; in the test with K562, 2.5 µM; in test [2], 14.46 µM; in the test on MCF7, 14.93 µM. This molecule had a Cytotoxicity in [3] of 9 µM.
For `O=C1C(Oc2ccccc2)[C@H](c2ccccc2)N1c1cc2c3ccccc3ccc2c2ccccc12` (stereo not given in full), the Cytotoxicity (in [1]; in the test on HL-60; in the test on HT-29; with K562; in [2]; with MCF7) was greater than 20 µM each time. Moreover, the Cytotoxicity (in the test with OVCAR; in the test on PC-3; in test [3]) was greater than 20 µM each time.
On to `CC(=O)OC1C(=O)N(c2ccccc2)C1c1cc2c3ccccc3ccc2c2ccccc12` (stereo not given), for which the Cytotoxicity (in test [1]; in the test with HL-60; with HT-29; in the test with K562; in test [2]; in the test on MCF7) was greater than 20 µM throughout. Also, the Cytotoxicity (in the test with OVCAR; in the test on PC-3; in test [3]) was greater than 20 µM throughout.
With `O=C1C(Oc2ccccc2)[C@H](c2ccccc2)N1c1cc2ccccc2c2ccccc12` (stereo not given in full), the Cytotoxicity (in [1]; with HL-60; in the test with HT-29; in the test with K562; in [2]; in the test on MCF7) was greater than 20 µM throughout. Besides, the Cytotoxicity (in the test with OVCAR; in the test on PC-3; in test [3]) was greater than 20 µM throughout.
In the case of CISPLATIN, the Cytotoxicity in the test on Cancer cell lines [4] amounted to 7.66 µM; in the test with HL-60 it was 1.66 µM; in the test with HT-29, 17 µM; with K562, 2.33 µM; in the test on Cancer cell lines [5] it was 12.3 µM; in the test with MCF7, 10.1 µM. For the same molecule, the Cytotoxicity in the test on OVCAR amounted to 3.99 µM; with PC-3, 4.66 µM; in the test with Cancer cell lines [6], 5.99 µM.
For the molecule `CC(=O)OC1C(=O)N(c2cc3c4ccccc4ccc3c3ccccc23)[C@H]1c1ccccc1` (stereo not given in full), the Cytotoxicity in test [1] came to 10.84 µM; in the test on HL-60 it was 3.64 µM; in the test on HT-29, 5.66 µM; in the test with K562 it was 4.33 µM; in [2], 11.98 µM; in the test with MCF7 it was 9.81 µM. Also, the values for the Cytotoxicity (in the test with OVCAR; in the test on PC-3; in [3]) were 4.17 µM, 16.32 µM and 6.88 µM, respectively.
On to `CC(=O)OC1C(=O)N(c2cccc3cc4ccccc4cc23)[C@@H]1c1ccccc1` (stereo not given in full), for which the Cytotoxicity (in test [1]; in the test on HL-60; with HT-29; in the test with K562; in [2]; with MCF7) was greater than 20 µM throughout. Also, the Cytotoxicity (in the test on OVCAR; with PC-3; in test [3]) was greater than 20 µM throughout.
On to `CN1CCN(C(=O)CCC(=O)Nc2cc3c4ccccc4ccc3c3ccccc23)CC1`, for which the Cytotoxicity amounted to 33.64 µM in test [1]; 9.41 µM in the test on HL-60; 16.7 µM in the test on HT-29; 12.7 µM with K562; 12.23 µM in test [2]; 40 µM in the test on MCF7. In addition, the Cytotoxicity with OVCAR was found to be 18.11 µM; in the test on PC-3, 27.29 µM; in [3], 11.05 µM.
Regarding `CC(=O)OC1C(=O)N(c2cccc3ccccc23)[C@@H]1c1ccccc1` (stereo not given in full), the Cytotoxicity (in test [1]; in the test with HL-60; in the test on HT-29; in the test with K562; in test [2]; in the test with MCF7) was greater than 20 µM throughout. Besides, the Cytotoxicity (in the test with OVCAR; in the test on PC-3; in test [3]) was greater than 20 µM in each case.
Turning to `CC(=O)OC1C(=O)N(c2ccc3ccc4cccc5ccc2c3c45)[C@H]1c1ccccc1` (stereo not given in full), the Cytotoxicity (in test [1]; in the test with HL-60; with HT-29; in the test with K562; in [2]; in the test with MCF7) was greater than 20 µM throughout. Further, the Cytotoxicity (with OVCAR; with PC-3; in [3]) was greater than 20 µM throughout.
Take `CC(=O)OC1C(=O)N(c2cc3ccccc3c3ccccc23)[C@H]1c1ccccc1` (stereo not given in full): the Cytotoxicity was found to be 10.48 µM in test [1]; 5.21 µM with HL-60; 10.49 µM with HT-29; 4 µM with K562; 12.49 µM in test [2]; 10.09 µM in the test on MCF7. Moreover, the Cytotoxicity with OVCAR was 18 µM; with PC-3 it was 9.3 µM; in [3], 18 µM.
